According to ChEMBL document CHEMBL1155646, “Kinmoonosides A-C, three new cytotoxic saponins from the fruits of Acacia concinna, a medicinal plant collected in myanmar” (2000):

system: HT-1080; assay: Cytotoxicity against human HT1080 cells by 3-(4,5-dimethylthiazol-2-yl)-[…] bromide assay; assay type: functional; settings: read-out: ED50 (the source's name)
In short: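 Human HT-1080 fibrosarcoma cells were tested in a standard tetrazolium (MTT) viability assay following an earlier published protocol. Potency was reported as ED50, given in µg/mL and also converted to µM.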

Row | Structure (SMILES) | EC50
1 | C[C@H]1O[C@@H](OC[C@H]2O[C@@H](O[C@H]3CC[C@]4(C)[C@H]5CC=C6[C@@H]7CC(C)(C)[C@@H](O)C[C@]7(C(=O)O)[C@H](O)C[C@@]6(C)[C@]5(C)CC[C@H]4C3(C)C)[C@H](O[C@@H]3O[C@H](CO)[C@@H](O)[C@H](O)[C@H]3O)[C@@H](O)[C@@H]2O)[C@H](O[C@@H]2OC[C@@H](O)[C@H](O)[C@H]2O)[C@@H](O)[C@H]1O | > 100 µg/mL
2 | C=CC1(C)CCC(C(CO)C(=O)O)O1 (centres undefined) | > 100 µg/mL
3 | C=CC(C)(O)CC/C=C(\CO)C(=O)O[C@H]1[C@H](O)[C@@H](O)C(O)O[C@@H]1C (some centres undefined) | > 100 µg/mL
4 | C=CC(C)(CC/C=C(\CO)C(=O)O)O[C@@H]1O[C@H](C)[C@@H](O)[C@H](O)[C@H]1O (some centres undefined) | > 100 µg/mL
5 | CC1(C)C[C@H]2C3=CC[C@@H]4[C@@]5(C)CC[C@H](O[C@@H]6O[C@H](CO[C@@H]7OC[C@H](O)[C@H](O)[C@H]7O[C@@H]7OC[C@@H](O)[C@H](O)[C@H]7O)[C@@H](O)[C@H](O)[C@H]6O[C@@H]6O[C@H](CO)[C@@H](O)[C@H](O)[C@H]6O)C(C)(C)[C@@H]5CC[C@@]4(C)[C@]3(C)C[C@@H](O)[C@@]23C[C@@H]1OC3=O | > 100 µg/mL
6 | C=CC(C)(O)CC/C=C(\CO)C(=O)O[C@H]1C[C@]2(C(=O)O[C@@H]3O[C@H](CO)[C@@H](O)[C@H](O)[C@H]3O[C@@H]3O[C@@H](C)[C@H](O[C@H]4O[C@@H](CO)[C@H](O)[C@H]4O)[C@@H](O[C@@H]4O[C@H](CO)[C@@H](O)[C@H](O)[C@H]4O)[C@H]3O)[C@H](O)C[C@]3(C)C(=CC[C@@H]4[C@@]5(C)CC[C@H](O[C@@H]6O[C@H](CO[C@@H]7OC[C@H](O)[C@H](O)[C@H]7O)[C@@H](O)[C@H](O)[C@H]6O[C@@H]6O[C@H](CO)[C@@H](O)[C@H](O)[C@H]6O)C(C)(C)[C@@H]5CC[C@]43C)[C@@H]2CC1(C)C (some centres undefined) | 2830 nM
7 | CC1(C)C[C@H]2C3=CC[C@@H]4[C@@]5(C)CC[C@H](O[C@@H]6O[C@H](CO[C@@H]7OC[C@H](O)[C@H](O)[C@H]7O)[C@@H](O)[C@H](O)[C@H]6O[C@@H]6O[C@H](CO)[C@@H](O)[C@H](O)[C@H]6O)C(C)(C)[C@@H]5CC[C@@]4(C)[C@]3(C)C[C@@H](O)[C@@]2(C(=O)O)C[C@@H]1O | > 100 µg/mL
8 | CC(=O)N[C@H]1[C@H](O[C@H]2CC[C@]3(C)[C@H]4CC=C5[C@@H]6CC(C)(C)[C@@H](O)C[C@]6(C(=O)O)[C@H](O)C[C@@]5(C)[C@]4(C)CC[C@H]3C2(C)C)O[C@H](CO[C@@H]2OC[C@H](O)[C@H](O)[C@H]2O)[C@@H](O)[C@@H]1O | > 100 µg/mL
9 | C=CC(C)(CC/C=C(\C)C(=O)O)O[C@@H]1O[C@H](C)[C@@H](O)[C@H](O)[C@H]1O (mixture of isomers) | > 100 µg/mL
10 | O=c1[nH]cc(F)c(=O)[nH]1 [FLUOROURACIL] | 8000 nM
11 | C=CC(C)(O)CC/C=C(\CO)C(=O)O[C@H]1[C@H](O)[C@@H](O)[C@H](O[C@](C)(C=C)CC/C=C(\CO)C(=O)O[C@H]2C[C@]3(C(=O)O[C@@H]4O[C@H](CO)[C@@H](O)[C@H](O)[C@H]4O[C@@H]4O[C@@H](C)[C@H](O[C@H]5O[C@@H](CO)[C@H](O)[C@H]5O)[C@@H](O[C@@H]5O[C@H](CO)[C@@H](O)[C@H](O)[C@H]5O)[C@H]4O)[C@H](O)C[C@]4(C)C(=CC[C@@H]5[C@@]6(C)CC[C@H](O[C@@H]7O[C@H](CO[C@@H]8OC[C@H](O)[C@H](O)[C@H]8O)[C@@H](O)[C@H](O)[C@H]7O[C@@H]7O[C@H](CO)[C@@H](O)[C@H](O)[C@H]7O)C(C)(C)[C@@H]6CC[C@]54C)[C@@H]3CC2(C)C)O[C@@H]1C (some centres undefined) [KINMOONOSIDE B] | 910 nM
12 | C=CC(C)(O)CC/C=C(\CO)C(=O)O[C@H]1[C@H](O)[C@@H](O)[C@H](O[C@@](C)(C=C)CC/C=C(\CO)C(=O)O[C@H]2C[C@]3(C(=O)O[C@@H]4O[C@H](CO)[C@@H](O)[C@H](O)[C@H]4O[C@@H]4O[C@@H](C)[C@H](O[C@H]5O[C@@H](CO)[C@H](O)[C@H]5O)[C@@H](O[C@@H]5O[C@H](CO)[C@@H](O)[C@H](O)[C@H]5O)[C@H]4O)[C@H](O)C[C@]4(C)C(=CC[C@@H]5[C@@]6(C)CC[C@H](O[C@@H]7O[C@H](CO[C@@H]8OC[C@H](O)[C@H](O)[C@H]8O)[C@@H](O)[C@H](O)[C@H]7O[C@@H]7O[C@H](CO)[C@@H](O)[C@H](O)[C@H]7O)C(C)(C)[C@@H]6CC[C@]54C)[C@@H]3CC2(C)C)O[C@@H]1C (some centres undefined) [KINMOONOSIDES A] | 700 nM
13 | C=CC(C)(O)CC/C=C(\C)C(=O)O (centres undefined) [MENTHIAFOLIC ACID] | > 100 µg/mL
14 | CC(=O)N[C@H]1[C@H](O[C@H]2CC[C@]3(C)[C@H]4CC=C5[C@@H]6CC(C)(C)[C@@H](O)C[C@]6(C(=O)O)[C@H](O)C[C@@]5(C)[C@]4(C)CC[C@H]3C2(C)C)O[C@H](CO[C@@H]2OC[C@H](O)[C@H](O)[C@H]2O[C@@H]2OC[C@@H](O)[C@H](O)[C@H]2O)[C@@H](O)[C@@H]1O [PROSAPOGENIN 2] | > 100 µg/mL
